For the test, the system named is aryl hydrocarbon receptor (Cavia porcellus). Put plainly: AhR activators driving DRE binding, late-stage follow-up, counter-screen for AhR activator project, biochemical, radiometric EMSA, guinea pig liver cytosol (AID 624402). Particulars: active compounds read high. The essentials: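 Assay system – guinea pig liver cytosol containing native aryl hydrocarbon receptor · Medium – HEDG buffer at pH 7.5 · Probe or stimulus – Poly dIdC and [32P]-DRE probe · Dosing – single 10 µM compound dose per reaction · Schedule – 2.5 h compound exposure at room temperature, 15 min per later addition · Detection – radiometric EMSA, phosphorimaging · Repeats – triplicates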

SMILES strings stand for the structures. Activity calls are given as the source filed them.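 The calls were made as follows: active = binding altered by at least 10% in every panel; inactive = the rest.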

In general, inhibition refers to the relative decrease from the control value, in per cent.

`Cc1ccc(NC(=O)c2ccc(C(=O)Nc3ccc(C)cc3C)nc2)c(C)c1`: the inhibition was 13.3% (run 1, at 10 µM) and 9.3% (inactive) (run 2, at 10 µM).
The matching figures for `Cc1ccc(-c2cc(-c3ccc(F)cc3)n[nH]2)c(O)c1`: 50.8% and 47.5%.
Consider `COc1ccc(-c2cc(-c3ccc(C)cc3O)[nH]n2)cc1`, for which the inhibition was 4.8% (inactive) (run 1, at 10 µM) and 3.2% (inactive) (run 2, at 10 µM).
For `CCOC(=O)c1c(C)nn(-c2cc(Cl)ccc2Cl)c1C`, the inhibition (run 1, at 10 µM) is 8.4% (inactive) and the inhibition (run 2, at 10 µM) was 5.4% (inactive).
As for `Cc1cccc(C)c1NC(=O)c1ccc(C(=O)Nc2c(C)cccc2C)nc1`, the inhibition (run 1, at 10 µM) was 8.6% (inactive) and the inhibition (run 2, at 10 µM) was 9% (inactive).
Take `COc1ccc(Nc2cc(Cl)nc(N)n2)cc1OC`: the inhibition was 7.5% (inactive) (run 1, at 10 µM) and 5.6% (inactive) (run 2, at 10 µM).
For `Cc1cccc(NC(=O)c2cc(-c3ccc(C)cc3O)n[nH]2)c1` the same measures were 8.2% (inactive) and 4.3% (inactive).
With `O=C(CSc1nc(-c2ccc(F)cc2)cs1)Nc1ccccn1`, the inhibition (run 1, at 10 µM) is 9.5% (inactive) and the inhibition (run 2, at 10 µM) is 7.1% (inactive).
Take `Cc1ccnc(NC(=O)CSc2nc3ccccc3s2)c1`: the inhibition reads like this: (run 1, at 10 µM) 19.7%; (run 2, at 10 µM) 17.3%.
On to `Cc1cc(Br)cc(C)c1Nc1ccnc(Nc2ccc(C#N)cc2)n1`, for which the inhibition (run 1, at 10 µM) was 5.8% (inactive) and the inhibition (run 2, at 10 µM) was 5.3% (inactive).
With `Cc1ccc(-c2cc(-c3ccc(Cl)cc3)n[nH]2)c(O)c1`, the inhibition is, setting by setting: (run 1, at 10 µM) 32.8%; (run 2, at 10 µM) 28.8%.
As for `Nc1nc(Cl)cc(Nc2ccc(Oc3ccccc3)cc2)n1`, the inhibition runs as follows: (run 1, at 10 µM) 10.9% (inactive); (run 2, at 10 µM) 8.5% (inactive).
As for `O=C(CSc1nc2ccccc2s1)Nc1ccc(Cl)cn1`, the inhibition was 16.3% (run 1, at 10 µM) and 19.4% (run 2, at 10 µM).
For `COc1ccc(NC(=O)c2ccc(C(=O)Nc3ccc(OC)cc3OC)nc2)c(OC)c1` the same measures were 6.9% (inactive) and 11.8% (inactive).
On to `Cc1csc(SCC(=O)Nc2ccccn2)n1`, for which the inhibition is 6.2% (inactive) (run 1, at 10 µM) and 6.7% (inactive) (run 2, at 10 µM).
For `COc1ccc(Cl)cc1NC(=O)c1ccc(C(=O)Nc2cc(Cl)ccc2OC)nc1`, the inhibition by setting is: (run 1, at 10 µM) 9.7% (inactive); (run 2, at 10 µM) 8.4% (inactive).
With `Cc1cc(Nc2ccc(F)cc2)nc(N)n1`, the inhibition was 9.6% (inactive) (run 1, at 10 µM) and 5.6% (inactive) (run 2, at 10 µM).
Turning to `Cc1ccc(-c2cc(-c3cccc(F)c3)n[nH]2)c(O)c1`, the inhibition is, setting by setting: (run 1, at 10 µM) 42.7%; (run 2, at 10 µM) 39.8%.
For the compound `O=C(CSc1nc2ccccc2s1)Nc1ccccn1`, the inhibition was 41.3% (run 1, at 10 µM) and 38.5% (run 2, at 10 µM).
Turning to `Nc1nc(Cl)cc(Nc2ccccc2F)n1`, the inhibition runs as follows: (run 1, at 10 µM) 15.4%; (run 2, at 10 µM) 12.5%.
For the compound `CCOc1ccccc1NC(=O)c1ccc(C(=O)Nc2ccccc2OCC)nc1`, the inhibition was 6.4% (inactive) (run 1, at 10 µM) and 4.4% (inactive) (run 2, at 10 µM).
With `COc1ccc(O)c(-c2cc(-c3cccs3)[nH]n2)c1`, the inhibition is, setting by setting: (run 1, at 10 µM) 6.4% (inactive); (run 2, at 10 µM) 5.5% (inactive).
`CN(Cc1cc(-c2cccs2)n[nH]1)Cc1coc2ccccc2c1=O`: the inhibition (run 1, at 10 µM) is 22.1% and the inhibition (run 2, at 10 µM) was 19%.
Consider `COc1ccc(Nc2cc(Cl)nc(N)n2)cc1`, for which the inhibition (run 1, at 10 µM) was 10% (inactive) and the inhibition (run 2, at 10 µM) is 7.1% (inactive).
Consider `Cc1ccc(O)c(-c2cc(-c3ccccc3Cl)[nH]n2)c1`, for which the inhibition by setting is: (run 1, at 10 µM) 58.4%; (run 2, at 10 µM) 51.9%.

Source of the values: PubChem BioAssay AID624402 (The Scripps Research Institute Molecular Screening Center, 2012).
